Common to all, as to format: functional
The target in assay [1] is T1, Ornithine decarboxylase (Mus musculus) (UniProt P00860).
T1 sequence (whole entry): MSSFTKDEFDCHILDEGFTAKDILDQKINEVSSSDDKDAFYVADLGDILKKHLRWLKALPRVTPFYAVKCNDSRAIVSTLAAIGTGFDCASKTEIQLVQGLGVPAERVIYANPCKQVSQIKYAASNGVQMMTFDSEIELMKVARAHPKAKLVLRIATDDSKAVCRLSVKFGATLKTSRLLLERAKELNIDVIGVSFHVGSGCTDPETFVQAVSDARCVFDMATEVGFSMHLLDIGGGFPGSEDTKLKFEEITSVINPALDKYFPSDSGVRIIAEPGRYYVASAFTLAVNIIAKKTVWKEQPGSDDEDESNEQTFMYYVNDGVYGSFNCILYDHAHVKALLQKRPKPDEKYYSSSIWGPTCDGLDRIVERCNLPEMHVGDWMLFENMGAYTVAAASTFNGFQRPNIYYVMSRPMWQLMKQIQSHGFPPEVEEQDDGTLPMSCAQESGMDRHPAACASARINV
The experiment in a line: Inhibition of TPA induced ODC(Ornithine decarboxylase) activity in mice epidermis at 34 nmol in the presence of TPA. The method in brief: (§1)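 Mouse epidermis in vivo: retinoid applied to shaved back 1 h before topical 10 nmol TPA. Mice killed 5 h after TPA. Epidermis separated, homogenized and centrifuged at 30000 g. Soluble ODC activity measured as nmol CO2 released per 30 or 60 min per mg protein. Values are mean ± SE of three groups of three mice. Percent inhibition = (acetone+TPA ODC − retinoid ODC)/(acetone+TPA ODC) × 100.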

The target in assay [2] is T1, Ornithine decarboxylase (Mus musculus). Kind of assay: Inhibition of TPA induced ODC(Ornithine decarboxylase) activity in mice epidermis at 34 nmol in the presence of TPA compared to control value. A digest of the protocol:
as §1

For assay [3] the target is unchanged. The experiment in a line: Inhibition of TPA induced ODC(Ornithine decarboxylase) activity in mice epidermis at 17 nmol in the presence of TPA. A digest of the protocol: as §1
Assay [4] shares this target. The experiment in a line: Inhibition of TPA induced ODC(Ornithine decarboxylase) activity in mice epidermis at 0 nmol in the presence of acetone + TPA. A digest of the protocol:
as §1

The target is the same in assay [5]. The experiment in a line: Inhibition of TPA induced ODC(Ornithine decarboxylase) activity in mice epidermis at 0 nmol in the presence of acetone. The method in brief: as §1
The target is the same in assay [6]. Kind of assay: Inhibition of TPA induced ODC(Ornithine decarboxylase) activity in mice epidermis at 17 nmol in the presence of 13-cis-retinoic acid + TPA. The method in brief: as §1
Assay [7] shares this target. Kind of assay: Inhibition of TPA induced ODC(Ornithine decarboxylase) activity in mice epidermis at 17 nmol in the presence of 13-cis-retinoic acid + TPA compared to control value. The method in brief: as §1
The target is the same in assay [8]. Kind of assay: Inhibition of TPA induced ODC(Ornithine decarboxylase) activity in mice epidermis at 17 nmol in the presence of TPA compared to control value. The method in brief:
as §1

The target is the same in assay [9]. Kind of assay: Inhibition of TPA induced ODC(Ornithine decarboxylase) activity in mice epidermis at 0 nmol in the presence of acetone+TPA. The method in brief:
as §1

Assay [10] has the same target. The experiment in a line: Inhibition of TPA induced ODC(Ornithine decarboxylase) activity in mice epidermis at 34 nmol in the presence of trans-retinoic acid + TPA compared to control value. A digest of the protocol: as §1
For assay [11] the target is unchanged. The experiment in a line: Inhibition of TPA induced ODC(Ornithine decarboxylase) activity in mice epidermis at 34 nmol in the presence of trans-retinoic acid + TPA. A digest of the protocol:
as §1

Assay [12] shares this target. Kind of assay: Inhibition of TPA induced ODC(Ornithine decarboxylase) activity in mice epidermis at 0 nmol in the presence of acetone+ TPA. A digest of the protocol:
as §1

Results on 9 compounds are retold here after ChEMBL document CHEMBL1123815, “Heteroarotinoids. Synthesis, characterization, and biological activity in terms of an assessment of these systems to inhibit the induction of ornithine decarboxylase activity and to induce terminal differentiation of HL-60 cells” (J Med Chem, 1987).

As usually defined, the inhibition is the share of the control response that was lost under treatment. Turning to `CC(/C=C/C=C(\C)c1ccc2c(c1)C(C)(C)CCO2)=C\C(=O)O`, the ODC activity ((nM of CO2) hr-1 (mg of protein)-1) in assay [1] was found to be 1.4. The inhibition in [2] was 74%.

For the compound `CC(/C=C/C=C(\C)c1ccc2c(c1)C(C)(C)CCS2)=C\C(=O)O`, the ODC activity ((nM of CO2) 30min-1 (mg of protein)-1) in assay [3] came out at 0.1; in assay [4], 0.9; in [5], 0; in assay [6], 0.1. The inhibition in assay [7] and in [8] was 89% each time.

`COC(=O)c1ccc(/C=C(\C)c2ccc3c(c2)C(C)(C)CO3)cc1`: in [1], the ODC activity ((nM of CO2) hr-1 (mg of protein)-1) worked out at 1.5. For the same compound, the inhibition in [2] worked out at 72%.

Take `C/C(=C\c1ccc(C#N)cc1)c1ccc2c(c1)C(C)(C)CCO2`: the ODC activity ((nM of CO2) hr-1 (mg of protein)-1) in [1] turned out to be 1.77. Moreover, in assay [2], the inhibition came to 0%.

`CCOC(=O)/C=C(C)/C=C/C=C(\C)c1ccc2c(c1)C(C)(C)CCS2`: the ODC activity ((nM of CO2) 30min-1 (mg of protein)-1) in assay [3] and in assay [5] was 0 in each case. Moreover, the inhibition in [8] was 100%.

Take `C/C(=C\c1ccc(CO)cc1)c1ccc2c(c1)C(C)(C)CCO2`: in assay [1], the ODC activity ((nM of CO2) hr-1 (mg of protein)-1) turned out to be 1.7. In addition, the ODC activity in assay [9] worked out at 5.3; in assay [11], 1. The inhibition stood at 81% in assay [10] and 68% in [2].

In the case of `C/C(=C\c1ccc(C=O)cc1)c1ccc2c(c1)C(C)(C)CCO2`, the ODC activity ((nM of CO2) hr-1 (mg of protein)-1) in assay [1] came out at 3.5. Further, the inhibition in assay [2] came out at 34%.

As for `COC(=O)c1ccc(/C=C(\C)c2ccc3c(c2)C(C)(C)CCO3)cc1`, the ODC activity ((nM of CO2) hr-1 (mg of protein)-1) is 0.95 in assay [1], 0.14 in assay [6] and 1.67 in assay [12]. For the same compound, the inhibition in [2] is 43%; in assay [7], 92%.

Turning to `CC(/C=C/C=C(\C)c1ccc2c(c1)C(C)(C)CCS2)=C\C(=O)OCCN1C(=O)c2ccccc2C1=O`, in assay [1], the ODC activity ((nM of CO2) hr-1 (mg of protein)-1) is 0.97. Further, the inhibition in [2] is 42%.
